Reference: ChEMBL document CHEMBL1137092, “Synthesis and evaluation of two 18F-labeled 6-iodo-2-(4'-N,N-dimethylamino)phenylimidazo[1,2-a]pyridine derivatives as prospective radioligands for beta-amyloid in Alzheimer's disease” (J Med Chem, 2004)
Values joined by “and” are separate entries in the source; they are usually repeats but may differ in a detail not shown here. Equal entries are not always repeated. Each block holds one compound with its values, some of them ahead of it.

Assays:
[1] = Compound (i.v.) was evaluated for elimination rate constants in brainstem of rhesus monkeys (Radiolabeled compound); type: ADME, tissue-based, Brain; details: cercopithecidae, iv, read-out: Activity (converted)
Method in brief: (§1)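 Rhesus monkey with urinary catheter; ECG, temperature, heart and respiration rates monitored. A 32 min 68Ge transmission scan was taken for attenuation correction. 18F ligand (2.9 mCi) given iv. Dynamic 3D head PET ran 120 min (33 frames, 30 s–5 min). Regional uptake and elimination rate constants were fitted from time-activity curves.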

[2] = Compound (i.v.) was evaluated for elimination rate constants in cerebellum of rhesus monkeys (Radiolabeled compound); type: ADME, tissue-based; details: cercopithecidae, iv; method in brief: as §1
[3] = Compound (i.v.) was evaluated for elimination rate constants in frontal cortex of rhesus monkey (Radiolabeled compound); type: ADME, tissue-based; details: cercopithecidae, iv, read-out: Activity (converted); method in brief: as §1
[4] = Compound (i.v.) was evaluated for elimination rate constants in jaw bone of rhesus monkeys; NA = not active (Radiolabeled compound); type: ADME, tissue-based, Bone element; details: cercopithecidae, iv; method in brief: as §1
[5] = Compound (i.v.) was evaluated for elimination rate constants in striatum of rhesus monkey (Radiolabeled compound); type: ADME, tissue-based; details: cercopithecidae, iv; method in brief: as §1
[6] = Compound (i.v.) was evaluated for uptake rate constants in brainstem of rhesus monkeys (Radiolabeled compound); type: ADME, tissue-based, Brain; details: cercopithecidae, iv; method in brief: as §1
[7] = Compound (i.v.) was evaluated for uptake rate constants in cerebellum of rhesus monkeys (Radiolabeled compound); type: ADME, tissue-based; details: cercopithecidae, iv; method in brief: as §1
[8] = Compound (i.v.) was evaluated for uptake rate constants in frontal cortex of rhesus monkey (Radiolabeled compound); type: ADME, tissue-based; details: cercopithecidae, iv; method in brief: as §1
[9] = Compound (i.v.) was evaluated for uptake rate constants in jaw bone of rhesus monkey (Radiolabeled compound); type: ADME, tissue-based, Bone element; details: cercopithecidae, iv; method in brief: as §1
[10] = Compound (i.v.) was evaluated for uptake rate constants in striatum of rhesus monkeys (Radiolabeled compound); type: ADME, tissue-based; details: cercopithecidae, iv; method in brief: as §1
[11] = species on record: Mus musculus; assay: Residual activity in mice at 120 minutes, expressed as [(ID%-kg)/g] (Radiolabeled compound); type: ADME, organism-based; details: in vivo, 2 h
Method in brief: (§2)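 Male ICR mice (2–3 months, 20–30 g) under 1% isoflurane, body temperature held at 36–37 °C. No-carrier-added 18F ligand (400–450 μCi) in 0.9% saline with 0.1% Tween given via tail-vein catheter. Dynamic small-animal PET for 1–2 h. Brain and skull time-activity curves were averaged over four mice and fitted to a double-exponential model; bone uptake was fitted linearly or exponentially.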

[12] = test system: Mus musculus; assay: Compound (i.v.) was tested for maximum activity in mice (Radiolabeled compound); type: ADME, organism-based; details: in vivo, iv; method in brief: as §2
[13] = test system: Mus musculus; assay: Compound was evaluated for elimination rate constants in vivo in whole blood of normal mice (Radiolabeled compound); type: ADME, organism-based
Method in brief: (§3)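 Normal mice given 18F ligand iv during PET. Serial blood samples (10–35 μL) were taken and analysed by reverse-phase HPLC for parent, lipophilic and polar radioactive components. Parent, lipophilic and total curves were fitted to single-exponential decay; the polar metabolite curve was fitted double-exponentially to give rate constants.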

[14] = species on record: Mus musculus; assay: Compound was evaluated for rate of bone uptake in mice (Radiolabeled compound); type: ADME, organism-based, Bone element; details: in vivo; method in brief: as §2
[15] = test system: Mus musculus; assay: Compound was evaluated for uptake rate constants in vivo in whole blood of normal mice (Radiolabeled compound); type: ADME, organism-based; method in brief: as §3
[16] = test system: Mus musculus; assay: Compound was evaluated for uptake rate constants in vivo in whole blood of normal mice; NA = not active (Radiolabeled compound); type: ADME, organism-based; method in brief: as §3
[17] = species on record: Mus musculus; assay: Compound was evaluated for washout rate in mice (Radiolabeled compound); type: ADME, organism-based; details: in vivo; method in brief: as §2
[18] = test system: Mus musculus; assay: Maximum activity (i.v.) after in mice, expressed as [(ID%-kg)/g] (Radiolabeled compound); type: ADME, organism-based; details: in vivo, iv; method in brief: as §2
[19] = Compound was evaluated for distribution coefficient (logD) measured at pH7.4; type: physicochemical; details: octanol/water, pH 7.4
Method in brief: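 Shake-flask partition: ligand (3–5 mg) in 0.1 M sodium phosphate pH 7.4 (6.0 mL) with n-octanol (1.0 mL). Vortexed 1 min, shaken 1 min, filtered, left 10 min at RT, centrifuged 5000g for 10 min. Value is the ratio of organic-phase to aqueous-phase concentration.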

[20] = species on record: Mus musculus; assay: Time at maximum activity in mice (Radiolabeled compound); type: ADME, organism-based; details: in vivo; method in brief: as §2
[21] = species on record: Mus musculus; assay: Compound was evaluated for rate of bone uptake in mice; NA - not active (Radiolabeled compound); type: ADME, organism-based, Bone element; details: in vivo
[22] = species on record: Mus musculus; assay: Maximum activity in mice, expressed as [(ID%-kg)/g] (Radiolabeled compound); type: ADME, organism-based; details: in vivo; method in brief: as §2
[23] = test system: Mus musculus; assay: Compound was evaluated for rate of bone uptake after administration of radiolabeled in mice (Radiolabeled compound); type: ADME, organism-based, Bone element; details: in vivo; method in brief: as §2
[24] = species on record: Mus musculus; assay: Compound was evaluated for washout rate in mice after radiolabeled ligand injected; type: ADME, organism-based; details: in vivo; method in brief: as §2

- k el [1]: 0.000813 s⁻¹
- Activity [2]: 0.0854 min⁻¹
- k el [3]: 0.00101 s⁻¹
- Activity [4]: Not Active
- Activity [5]: 0.0859 min⁻¹
- Activity [6]: 1 min⁻¹
- Activity [7]: 1.09 min⁻¹
- Activity [8]: 0.859 min⁻¹
- Activity [9]: 0.373 min⁻¹
- Activity [10]: 0.972 min⁻¹
- Activity [11]: 0.111
- Activity [12]: 0.5 min
- Activity [14]: 0.0016 min⁻¹
- Activity [15]: 0.576 min⁻¹
- Activity [16]: Not Active
- Activity [17]: 0.334 min⁻¹
- Activity [18]: 0.161
- logD [19]: 4.41
Structure (SMILES): CN(CCF)c1ccc(-c2cn3cc(I)ccc3n2)cc1
- Activity [13]: 1.14 min⁻¹ and 0.722 min⁻¹ and 0.801 min⁻¹

- Activity [11]: 0.0108
- Activity [20]: 2 min
- Activity [21]: Not Active
- Activity [17]: 0.122 min⁻¹
- Activity [22]: 0.216
- logD [19]: 3.58
Structure (SMILES): CN(C)c1ccc(-c2cn3cc([125I])ccc3n2)cc1

- Activity [11]: 0.0479
- Activity [20]: 1.83 min
- Activity [23]: 0.00728 min⁻¹
- Activity [24]: 0.127 min⁻¹
- Activity [18]: 0.157
- logD [19]: 4.6
Structure (SMILES): CN(CCCF)c1ccc(-c2cn3cc(I)ccc3n2)cc1
